How the values were obtained:
[1] = Hepatic microsome stability assay; format: in vitro ADME, mouse
[2] = Hepatic microsome stability assay; format: in vitro ADME, human
[3] = Plasma protein binding by equilibrium dialysis; format: in vitro ADME, human; conditions: 5 μM, 37 °C, 6 hours
Procedure, shortened: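 Equilibrium dialysis with test compound at 5 μM initial in the plasma chamber against PBS in the receiver chamber. Shaken at 37 °C for 6 h. Samples from both chambers were matrix-matched to 1:1 plasma:PBS and quantified by LC-MS/MS. Fraction bound = ([plasma] – [PBS]) / [plasma]. Run in triplicate.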

S. aureus ATCC 29213 = assay: Prevention of biofilm formation, microtiter dish assay; format: cell-based, Staphylococcus aureus; conditions: 2 μg/mL, 24 h
Procedure, shortened: (§1)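 Static biofilm prevention assay with S. aureus ATCC 29213 or MRSA clinical isolates from local hospitals in central China. Strains were grown in TSB plus 1% glucose in 96-well tissue-culture plates with test compound (0.0125–8 μg/mL) for 24 h. Wells were washed with sterile water and stained with 0.1% (w/v) crystal violet. Stain was solubilised in 95% ethanol and read at 540 nm. Results are reduction in biofilm mass, from three independent experiments in triplicate.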

MRSA [4] = assay: as above; format: cell-based, Staphylococcus aureus; conditions: for inhibition of biofilm formation: 0.0125–8 μg/mL, 24 h
Procedure, shortened: as §1

MRSA [5] = assay: MRSA mouse peritonitis model; format: in vivo; conditions: for MRSA in blood or kidney of the survived mice: 14 days after administration
[6] = mouse, liver microsomes, pH 7.4

half-life at 1 μM [1, 6]	microsomal CLint at 1 μM [1, 6]	microsomal CLint at 1 μM ([2]; human, liver microsomes, pH 7.4)	Structure (SMILES)	Plasma Protein Binding, Bound [3]	reduction of biofilm formation (S. aureus ATCC 29213)	biofilm reduction, comparison of PTM with PTM-2t (MRSA [4])	inhibition of biofilm formation (MRSA [4])	MRSA in blood or kidney of the survived mice (MRSA [5])	Intrinsic Clearance ([1]; mouse liver microsomes 1 mg/mL, 1 μM compound)	T1/2 ([1]; mouse liver microsomes 1 mg/mL, 1 μM compound, 37 °C)	Intrinsic Clearance ([2]; human liver microsomes)	Plasma Protein Binding, Free [3]	mice survival (MRSA [5]; C57BL/6J mice, 50 mg/kg i.p. at 1 h and 5 h post infection, 14 days)
13.6 min	51 µL/min/mg	14 µL/min/mg	CC12C[C@@]34C=CC(=O)[C@@](C)(CCC(=O)Nc5c(O)ccc(C(=O)O)c5O)C3[C@H](CC1C4)O2 (some centres unmarked) [PTM, platensimycin, reference compound]	66.0%	over 95%	reduced more biofilm from MRSA than PTM-2t	dose-dependently inhibited	–	–	–	–	–	–
–	–	–	CN[C@H](CC(C)C)C(=O)N[C@H]1C(=O)N[C@@H](CC(N)=O)C(=O)N[C@H]2C(=O)N[C@H]3C(=O)N[C@H](C(=O)N[C@H](C(=O)O)c4cc(O)cc(O)c4-c4cc3ccc4O)[C@H](O)c3ccc(c(Cl)c3)Oc3cc2cc(c3O[C@@H]2O[C@H](CO)[C@@H](O)[C@H](O)[C@H]2O[C@H]2C[C@](C)(N)[C@H](O)[C@H](C)O2)Oc2ccc(cc2Cl)[C@H]1O [vancomycin, reference compound]	–	–	–	–	Only a few MRSA were present	–	–	–	–	–
–	–	–	CCSC1CC(=O)C(C)(CCC(=O)Nc2c(O)ccc(C(=O)O)c2O)C2C3CC4CC12CC4(C)O3 (centres unmarked) [2t]	35.0%	over 95%	–	dose-dependently inhibited	a significant number of MRSAs was still present	46 µL/min/mg	15.0 min	32.0 µL/min/mg	65.0%	80%

— PMC6763203 (Molecular pharmaceutics, 2019)
